Test results: ChEMBL document CHEMBL1145040, “Biaryl analogues of conformationally constrained tricyclic tropanes as potent and selective norepinephrine reuptake inhibitors: synthesis and evaluation of their uptake inhibition at monoamine transporter sites” (J Med Chem, 2003)

Assays:
[1] = molecular target: Sodium-dependent dopamine transporter (Rattus norvegicus, UniProt P23977); experiment: Ability to inhibit [3H]DA reuptake at dopamine transporter from rat brain
Outline: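 Rat brain P2 synaptosomes in modified KRH buffer (pH 7.4, nialamide); drug preincubation 30 min at 4 °C, then 15 min at 37 °C. [3H]DA (~5 nM final) uptake for 5 min, ended with cold sodium-free buffer, GF/C filtration and scintillation counting.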

[2] = molecular target: Norepinephrine transporter (Rattus norvegicus, UniProt Q9WTR4); experiment: Ability to inhibit [3H]NE reuptake at norepinephrine transporter from rat brain
Sequence of Norepinephrine transporter (Q9WTR4 whole entry): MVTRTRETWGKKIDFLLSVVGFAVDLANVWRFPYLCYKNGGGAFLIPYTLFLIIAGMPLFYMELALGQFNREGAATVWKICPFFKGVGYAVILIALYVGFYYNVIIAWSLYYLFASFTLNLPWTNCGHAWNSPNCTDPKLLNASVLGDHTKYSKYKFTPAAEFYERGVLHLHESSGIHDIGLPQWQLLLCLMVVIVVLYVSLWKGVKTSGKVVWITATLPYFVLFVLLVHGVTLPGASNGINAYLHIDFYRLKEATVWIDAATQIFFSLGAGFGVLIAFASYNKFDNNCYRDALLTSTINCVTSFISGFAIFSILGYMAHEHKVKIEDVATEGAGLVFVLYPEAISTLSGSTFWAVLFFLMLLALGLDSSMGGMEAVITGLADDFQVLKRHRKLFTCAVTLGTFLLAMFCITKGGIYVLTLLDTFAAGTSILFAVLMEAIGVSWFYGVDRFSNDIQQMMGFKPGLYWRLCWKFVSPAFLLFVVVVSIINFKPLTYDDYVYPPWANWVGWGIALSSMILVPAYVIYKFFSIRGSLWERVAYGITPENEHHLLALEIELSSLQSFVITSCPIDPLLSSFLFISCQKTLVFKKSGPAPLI
Outline: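 Synaptosomes (P2, rat brain) in modified KRH buffer (pH 7.4, nialamide) with drug, 30 min at 4 °C then 15 min at 37 °C. [3H]NE (9 nM final) uptake for 5 min; terminated by cold sodium-free buffer, GF/C filtration and scintillation counting. Specific uptake defined with 3 μM desipramine.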

[3] = molecular target: Sodium-dependent serotonin transporter (Rattus norvegicus, UniProt P31652); experiment: Ability to inhibit [3H]5-HT reuptake at serotonin transporter from rat brain
Sequence of Sodium-dependent serotonin transporter (P31652 whole entry): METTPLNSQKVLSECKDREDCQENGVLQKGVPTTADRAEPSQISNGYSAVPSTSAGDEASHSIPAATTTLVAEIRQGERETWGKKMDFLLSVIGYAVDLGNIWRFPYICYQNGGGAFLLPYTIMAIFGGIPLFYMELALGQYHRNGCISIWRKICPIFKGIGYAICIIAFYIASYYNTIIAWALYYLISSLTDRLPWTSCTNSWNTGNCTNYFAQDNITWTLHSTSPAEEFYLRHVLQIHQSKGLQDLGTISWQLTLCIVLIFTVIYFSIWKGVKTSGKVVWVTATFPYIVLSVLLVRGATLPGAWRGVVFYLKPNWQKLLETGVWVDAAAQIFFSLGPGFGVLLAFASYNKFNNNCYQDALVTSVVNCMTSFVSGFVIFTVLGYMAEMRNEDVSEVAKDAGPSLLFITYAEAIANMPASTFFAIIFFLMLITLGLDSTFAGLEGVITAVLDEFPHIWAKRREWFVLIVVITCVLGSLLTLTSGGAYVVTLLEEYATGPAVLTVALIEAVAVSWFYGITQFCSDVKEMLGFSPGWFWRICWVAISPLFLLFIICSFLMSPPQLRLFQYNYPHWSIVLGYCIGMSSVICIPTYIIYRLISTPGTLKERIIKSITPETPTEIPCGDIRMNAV
Outline: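 P2 synaptosomes from rat brain in modified KRH buffer (pH 7.4, nialamide), preincubated with drug 30 min at 4 °C, then 15 min at 37 °C. [3H]5-HT (~5 nM final) added for 5 min; stopped with cold sodium-free buffer, then GF/C filtration and scintillation counting. Nonspecific uptake set with 10 μM fluoxetine.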

[4] = molecular target: Monoamine transporters; Norepinephrine & serotonin (Rattus norvegicus) (UniProt P31652+Q9WTR4); experiment: Uptake ratio at norepinephrine to serotonin transporters from rat brain
Outline: (§1)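 Selectivity ratios calculated from Ki values of the rat brain synaptosomal [3H]DA, [3H]5-HT and [3H]NE uptake inhibition assays.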

[5] = molecular target: Monoamine transporters; serotonin & dopamine (Rattus norvegicus) (UniProt P31652+P23977); experiment: Uptake ratio at serotonin to dopamine transporters from rat brain; outline: as §1
Sequence of Monoamine transporters; serotonin & dopamine (Rattus norvegicus) (P23977 whole entry, looked up): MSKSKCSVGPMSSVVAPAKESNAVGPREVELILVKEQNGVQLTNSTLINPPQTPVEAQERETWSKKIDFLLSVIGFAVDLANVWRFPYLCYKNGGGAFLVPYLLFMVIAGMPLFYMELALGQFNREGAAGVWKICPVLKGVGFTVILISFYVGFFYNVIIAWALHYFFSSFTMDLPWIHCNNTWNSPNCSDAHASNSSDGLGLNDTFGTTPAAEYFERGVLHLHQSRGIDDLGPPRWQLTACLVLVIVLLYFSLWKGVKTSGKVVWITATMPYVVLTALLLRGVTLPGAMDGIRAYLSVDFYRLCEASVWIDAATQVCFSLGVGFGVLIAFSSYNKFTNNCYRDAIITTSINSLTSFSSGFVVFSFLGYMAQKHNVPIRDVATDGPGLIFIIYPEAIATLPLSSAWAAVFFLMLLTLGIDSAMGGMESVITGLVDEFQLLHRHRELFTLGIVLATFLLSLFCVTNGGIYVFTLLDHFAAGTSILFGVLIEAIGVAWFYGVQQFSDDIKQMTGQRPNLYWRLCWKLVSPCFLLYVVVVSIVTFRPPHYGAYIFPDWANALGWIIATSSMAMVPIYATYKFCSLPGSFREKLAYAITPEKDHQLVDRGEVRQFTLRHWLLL
Sequence of Monoamine transporters; serotonin & dopamine (Rattus norvegicus) (P31652 whole entry, looked up): as the sequence (P31652 whole entry) above

[6] = molecular target: Monoamine transporters; Norepininephrine & dopamine (Rattus norvegicus) (UniProt P23977+Q9WTR4); experiment: Uptake ratio at norepinephrine to dopamine transporters from rat brain; outline: as §1

Sequence of Sodium-dependent dopamine transporter (P23977 whole entry): as the sequence (P23977 whole entry, looked up) above

| SMILES | Ki [1] [nM] | Ki [2] [nM] | Ki [3] [nM] | Ratio [4] | Ratio [5] | Ratio [6] |
| --- | --- | --- | --- | --- | --- | --- |
| COC(=O)C1C2CCC3CCC1N(C/C2=C\c1ccc(-c2cccc(Cl)c2)cc1)C3 (centres undefined) | 89 | 17.5 | 213 | 0.08 | 2.4 | 0.2 |
| COC(=O)C1C2CCC3CCC1N(C/C2=C\c1ccc(-c2ccc(C#N)cc2)cc1)C3 (centres undefined) | 47 | 32.4 | 909 | 0.04 | 19.3 | 0.69 |
| COC(=O)C1C2CCC3CCC1N(C/C2=C\c1ccc(-c2ccc(Cl)cc2Cl)cc1)C3 (centres undefined) | 1590 | 466 | 393 | 1.19 | 0.25 | 0.29 |
| COC(=O)C1C2CCC3CCC1N(C/C2=C\c1ccc(-c2ccc(C(F)(F)F)cc2)cc1)C3 (centres undefined) | 3130 | 1150 | 2210 | 0.52 | 0.71 | 0.37 |
| COC(=O)C1C2CCC3CCC1N(C/C2=C\c1ccc(-c2ccc(Cl)c(Cl)c2)cc1)C3 (centres undefined) | 236 | 9.7 | 239 | 0.04 | 1.01 | 0.04 |
| CC(=O)OCC1C2CCC3CCC1N(C/C2=C\c1ccc(-c2ccccc2)cc1)C3 (centres undefined) | 165 | 57 | 46 | 1.24 | 0.28 | 0.35 |
| COC(=O)C1C2CCC3CCC1N(C/C2=C\c1ccc(-c2ccccc2)s1)C3 (centres undefined) | 179 | 13.5 | 71 | 0.19 | 0.4 | 0.08 |
| COC(=O)C1C2CCC3CCC1N(C/C2=C\c1ccc(-c2cccs2)cc1)C3 (centres undefined) | 155 | 19.8 | 73 | 0.27 | 0.47 | 0.13 |
| OC[C@@H]1C2CCC3CCC1N(C/C2=C\c1ccc(-c2ccccc2)cc1)C3 (some centres undefined) | 1300 | 183 | 1540 | 0.12 | 1.19 | 0.14 |
| COC(=O)C1C2CCC3CCC1N(C/C2=C\c1ccc(-c2ccsc2)cc1)C3 (centres undefined) | 277 | 20.5 | 145 | 0.14 | 0.52 | 0.07 |
| COC(=O)C1C2CCC3CCC1N(C/C2=C\c1ccc(-c2ccc(OC)cc2)cc1)C3 (centres undefined) | 841 | 39 | 3390 | 0 | 4.04 | 0.05 |
| COC(=O)[C@@H]1C2CCC3CCC1N(C/C2=C\c1ccc(-c2ccccc2)cc1)C3 (some centres undefined) | 477 | 12 | 614 | 0.02 | 1.29 | 0.02 |
| COC(=O)C1C2CCC3CCC1N(C/C2=C\c1ccc(-c2ccco2)cc1)C3 (centres undefined) | 98 | 13.9 | 248 | 0.06 | 2.54 | 0.14 |
| COC(=O)C1C2CCC3CCC1N(C/C2=C\c1ccc(-c2ccccc2)c(Cl)c1)C3 (centres undefined) | 4260 | 991 | 366 | 2.71 | 0.09 | 0.23 |
| O=C(OCC1C2CCC3CCC1N(C/C2=C\c1ccc(-c2ccc(Cl)c(Cl)c2)c(Cl)c1)C3)c1ccccc1 (centres undefined) | 5640 | > 10000 | 956 |  | 0.17 |  |
| COC(=O)C1C2CCC3CCC1N(C/C2=C\c1ccc(-n2cccc2)cc1)C3 (centres undefined) | 568 | 45.9 | 149 | 0.31 | 0.26 | 0.08 |
| COC(=O)C1C2CCC3CCC1N(C/C2=C\c1ccc(-c2ccc(N(C)C)cc2)cc1)C3 (centres undefined) | 1050 | 57.9 | 1000 | 0.06 | 0.95 | 0.05 |
| COC(=O)C1C2CCC3CCC1N(C/C2=C\c1ccc(-c2ccc(I)cc2)cc1)C3 (centres undefined) | 377 | 114 | 660 |  | 1.75 | 0.3 |
| COC(=O)C1C2CCC3CCC1N(C/C2=C\c1ccc(-c2cc(Cl)cc(Cl)c2)cc1)C3 (centres undefined) | 106 | 61 | 383 | 0.16 | 3.62 | 0.58 |
| COC(=O)C1C2CCC3CCC1N(C/C2=C\c1ccc(-c2ccc(OC)cc2)s1)C3 (centres undefined) | 317 | 10.3 | 531 | 0.02 | 1.43 | 0.03 |
| COC(=O)C1C2CCC3CCC1N(C/C2=C\c1ccc(-c2ccc(C)s2)cc1)C3 (centres undefined) | 674 | 22.5 | 200 | 0.11 | 0.3 |  |
| COC(=O)C1C2CCC3CCC1N(C/C2=C\c1ccc(-c2ccc(Cl)cc2)cc1)C3 (centres undefined) | 417 | 739 | 1260 | 0.59 | 3.03 | 1.77 |
| COC(=O)C1C2CCC3CCC1N(C/C2=C\c1ccc(-c2ccc(C)cc2)cc1)C3 (centres undefined) | 214 | 22.7 | 1490 | 0.02 | 6.97 | 0.11 |
